Measured values from ChEMBL document CHEMBL2062456, “Green synthesis and anti-infective activities of fluorinated pyrazoline derivatives” (2012).
≈ marks a conversion by molar mass, not a printed value.

Key:
Type in all cases: functional
Aspergillus niger = assay: Antifungal activity against Aspergillus niger MTCC 282
Escherichia coli = assay: Antibacterial activity against Escherichia coli MTCC 443
Staphylococcus aureus = assay: Antibacterial activity against Staphylococcus aureus MTCC 96
Streptococcus pyogenes = assay: Antibacterial activity against Streptococcus pyogenes MTCC 442
Aspergillus clavatus = assay: Antifungal activity against Aspergillus clavatus MTCC 1323
Candida albicans = assay: Antifungal activity against Candida albicans MTCC 227
Bacillus subtilis = assay: Antibacterial activity against Bacillus subtilis MTCC 441
[1] = tested on: Mycobacterium tuberculosis; assay: Antitubercular activity against Mycobacterium tuberculosis H37Rv by Lowenstein-Jensen slope method
How it was run: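 Lowenstein–Jensen medium used both to grow the strain and to dilute test drugs. Inoculum adjusted to 1 mg/mL. Compounds were made as 2 mg/mL stocks and diluted with 1% DMSO. Primary screen at 500, 250 and 125; actives were retested at 100 down to 1.5625 (twofold series). MIC is the minimum concentration inhibiting 99% of growth. Vehicle and reference controls were included, and tests were run in duplicate.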

| Molecule | MIC99 (Aspergillus niger) | MIC99 (Escherichia coli) | MIC99 (Staphylococcus aureus) | MIC99 (Streptococcus pyogenes) | MIC99 (Aspergillus clavatus) | MIC99 (Candida albicans) | MIC99 (Bacillus subtilis) | MIC99 [1] |
| --- | --- | --- | --- | --- | --- | --- | --- | --- |
| Fc1ccc(-c2nn(-c3ccccc3)cc2C2=NNC(c3ccccc3)C2)cc1 (configuration not stated) | 50 µg/mL (≈ 131 µM) | 10 µg/mL (≈ 26.1 µM) | 50 µg/mL (≈ 131 µM) | 50 µg/mL (≈ 131 µM) | 50 µg/mL (≈ 131 µM) | 50 µg/mL (≈ 131 µM) | 20 µg/mL (≈ 52.3 µM) | 25 µg/mL (≈ 65.4 µM) |
| O=C(O)c1cn(C2CC2)c2cc(N3CCNCC3)c(F)cc2c1=O [CIPROFLOXACIN] |  | 25 µg/mL (≈ 75.4 µM) | 50 µg/mL (≈ 151 µM) | 50 µg/mL (≈ 151 µM) |  |  | 25 µg/mL (≈ 75.4 µM) |  |
| Fc1ccc(-c2nn(-c3ccccc3)cc2C2=NNC(c3ccc(F)cc3)C2)cc1 (configuration not stated) | 50 µg/mL (≈ 125 µM) | 20 µg/mL (≈ 49.9 µM) | 25 µg/mL (≈ 62.4 µM) | 25 µg/mL (≈ 62.4 µM) | 50 µg/mL (≈ 125 µM) | 20 µg/mL (≈ 49.9 µM) | 25 µg/mL (≈ 62.4 µM) | 25 µg/mL (≈ 62.4 µM) |
| O=C(/C=C/c1cn(-c2ccccc2)nc1-c1ccc(F)cc1)c1ccc(Br)cc1 | > 100 µg/mL | 20 µg/mL (≈ 44.7 µM) | 25 µg/mL (≈ 55.9 µM) | 20 µg/mL (≈ 44.7 µM) | > 100 µg/mL | 10 µg/mL (≈ 22.4 µM) | 20 µg/mL (≈ 44.7 µM) | 50 µg/mL (≈ 112 µM) |
| CCn1cc(C(=O)O)c(=O)c2cc(F)c(N3CCNCC3)cc21 [NORFLOXACIN] |  | 10 µg/mL (≈ 31.3 µM) | 10 µg/mL (≈ 31.3 µM) | 10 µg/mL (≈ 31.3 µM) |  |  | 10 µg/mL (≈ 31.3 µM) |  |
| Cc1ccc(C2CC(c3cn(-c4ccccc4)nc3-c3ccc(F)cc3)=NN2)cc1 (configuration not stated) | 100 µg/mL (≈ 252 µM) | 50 µg/mL (≈ 126 µM) | 12.5 µg/mL (≈ 31.5 µM) | 10 µg/mL (≈ 25.2 µM) | 100 µg/mL (≈ 252 µM) | 25 µg/mL (≈ 63.1 µM) | 50 µg/mL (≈ 126 µM) | 10 µg/mL (≈ 25.2 µM) |
| NNC(=O)c1ccncc1 [ISONIAZID] |  |  |  |  |  |  |  | 0.2 µg/mL (≈ 1.46 µM) |
| CC1(C)S[C@@H]2[C@H](NC(=O)[C@H](N)c3ccccc3)C(=O)N2[C@H]1C(=O)O [AMPICILLIN] |  | 100 µg/mL (≈ 286 µM) | 250 µg/mL (≈ 715 µM) | 100 µg/mL (≈ 286 µM) |  |  | 100 µg/mL (≈ 286 µM) |  |
| Fc1ccc(-c2nn(-c3ccccc3)cc2C2=NNC(c3ccc(Cl)cc3)C2)cc1 (configuration not stated) | 50 µg/mL (≈ 120 µM) | 25 µg/mL (≈ 60 µM) | 20 µg/mL (≈ 48 µM) | 20 µg/mL (≈ 48 µM) | 50 µg/mL (≈ 120 µM) | 100 µg/mL (≈ 240 µM) | 25 µg/mL (≈ 60 µM) | 6.25 µg/mL (≈ 15 µM) |
| COC1=CC(=O)C[C@@H](C)[C@]12Oc1c(Cl)c(OC)cc(OC)c1C2=O [GRISEOFULVIN] | 100 µg/mL (≈ 283 µM) |  |  |  | 100 µg/mL (≈ 283 µM) | 500 µg/mL (≈ 1420 µM) |  |  |
| GENTAMICIN |  | 0.05 µg/mL | 0.25 µg/mL | 0.5 µg/mL |  |  | 1 µg/mL |  |
| O=C(/C=C/c1cn(-c2ccccc2)nc1-c1ccc(F)cc1)c1ccc(F)cc1 | 20 µg/mL (≈ 51.8 µM) | 25 µg/mL (≈ 64.7 µM) | 6.25 µg/mL (≈ 16.2 µM) | 10 µg/mL (≈ 25.9 µM) | 20 µg/mL (≈ 51.8 µM) | 100 µg/mL (≈ 259 µM) | 20 µg/mL (≈ 51.8 µM) | 25 µg/mL (≈ 64.7 µM) |
| NYSTATIN | 100 µg/mL |  |  |  | 100 µg/mL | 100 µg/mL |  |  |
| Fc1ccc(-c2nn(-c3ccccc3)cc2C2=NNC(c3ccc(Br)cc3)C2)cc1 (configuration not stated) | 10 µg/mL (≈ 21.7 µM) | 6.25 µg/mL (≈ 13.5 µM) | 6.25 µg/mL (≈ 13.5 µM) | 10 µg/mL (≈ 21.7 µM) | 10 µg/mL (≈ 21.7 µM) | 10 µg/mL (≈ 21.7 µM) | 10 µg/mL (≈ 21.7 µM) | 50 µg/mL (≈ 108 µM) |
| O=C(/C=C/c1cn(-c2ccccc2)nc1-c1ccc(F)cc1)c1ccc(Cl)cc1 | > 100 µg/mL | 6.25 µg/mL (≈ 15.5 µM) | 25 µg/mL (≈ 62.1 µM) | 20 µg/mL (≈ 49.6 µM) | > 100 µg/mL | 100 µg/mL (≈ 248 µM) | 12.5 µg/mL (≈ 31 µM) | 10 µg/mL (≈ 24.8 µM) |
| O=C(/C=C/c1cn(-c2ccccc2)nc1-c1ccc(F)cc1)c1ccccc1 | 50 µg/mL (≈ 136 µM) | 20 µg/mL (≈ 54.3 µM) | 10 µg/mL (≈ 27.1 µM) | 12.5 µg/mL (≈ 33.9 µM) | 50 µg/mL (≈ 136 µM) | 25 µg/mL (≈ 67.9 µM) | 25 µg/mL (≈ 67.9 µM) | 50 µg/mL (≈ 136 µM) |
| Cc1ccc(C(=O)/C=C/c2cn(-c3ccccc3)nc2-c2ccc(F)cc2)cc1 | 100 µg/mL (≈ 261 µM) | 12.5 µg/mL (≈ 32.7 µM) | 20 µg/mL (≈ 52.3 µM) | 25 µg/mL (≈ 65.4 µM) | 100 µg/mL (≈ 261 µM) | 50 µg/mL (≈ 131 µM) | 20 µg/mL (≈ 52.3 µM) | 6.25 µg/mL (≈ 16.3 µM) |
| O=C(N[C@H](CO)[C@H](O)c1ccc([N+](=O)[O-])cc1)C(Cl)Cl [CHLORAMPHENICOL] |  | 50 µg/mL (≈ 155 µM) | 50 µg/mL (≈ 155 µM) | 50 µg/mL (≈ 155 µM) |  |  | 50 µg/mL (≈ 155 µM) |  |
